Assay [1] addresses T1, Sodium-dependent dopamine transporter (Rattus norvegicus, UniProt P23977). Briefly: Inhibition of [125I]RTI-55 binding to dopamine transport sites in rat striatal membranes. Type of assay: cell membranes, Membrane.
In assay [2] the target is Sodium-dependent serotonin transporter (Rattus norvegicus, UniProt P31652). Briefly: Inhibition of [3H]paroxetine binding to serotonin transport sites in rat frontal cortex membranes. Type of assay: cell membranes, Membrane. An outline of the steps:
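Frontal cortex from male Sprague-Dawley rats, homogenized in 50 mM Tris-HCl/120 mM NaCl/5 mM KCl pH 7.4 and washed twice at 48000g. […] Filtered on GF/B presoaked in 0.05% polyethyleneimine. Nonspecific binding with 10 μM fluoxetine.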

Assay [3] deals with T1, Sodium-dependent dopamine transporter. Briefly: The potency of the [125I]RTI-55 for Dopamine transporter site.

pIC50, pKd, pKi: −log10 of the molar value.

T1 sequence (P23977 whole entry): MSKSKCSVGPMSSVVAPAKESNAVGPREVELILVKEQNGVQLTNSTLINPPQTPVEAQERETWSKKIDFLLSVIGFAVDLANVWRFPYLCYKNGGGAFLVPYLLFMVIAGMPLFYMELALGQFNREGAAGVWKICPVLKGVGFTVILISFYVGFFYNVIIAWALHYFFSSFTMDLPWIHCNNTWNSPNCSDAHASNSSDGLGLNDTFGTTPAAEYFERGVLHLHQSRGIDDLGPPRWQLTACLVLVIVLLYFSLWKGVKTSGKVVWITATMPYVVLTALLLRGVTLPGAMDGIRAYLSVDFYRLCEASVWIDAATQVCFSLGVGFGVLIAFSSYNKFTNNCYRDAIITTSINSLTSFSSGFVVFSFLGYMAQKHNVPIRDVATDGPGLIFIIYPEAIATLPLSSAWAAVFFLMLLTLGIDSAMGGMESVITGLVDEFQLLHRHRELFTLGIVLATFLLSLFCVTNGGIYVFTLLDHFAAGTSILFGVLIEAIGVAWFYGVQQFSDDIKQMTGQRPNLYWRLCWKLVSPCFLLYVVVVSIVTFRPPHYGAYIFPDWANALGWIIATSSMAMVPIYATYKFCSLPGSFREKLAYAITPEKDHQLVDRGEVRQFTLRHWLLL
Sequence of Sodium-dependent serotonin transporter (P31652 whole entry): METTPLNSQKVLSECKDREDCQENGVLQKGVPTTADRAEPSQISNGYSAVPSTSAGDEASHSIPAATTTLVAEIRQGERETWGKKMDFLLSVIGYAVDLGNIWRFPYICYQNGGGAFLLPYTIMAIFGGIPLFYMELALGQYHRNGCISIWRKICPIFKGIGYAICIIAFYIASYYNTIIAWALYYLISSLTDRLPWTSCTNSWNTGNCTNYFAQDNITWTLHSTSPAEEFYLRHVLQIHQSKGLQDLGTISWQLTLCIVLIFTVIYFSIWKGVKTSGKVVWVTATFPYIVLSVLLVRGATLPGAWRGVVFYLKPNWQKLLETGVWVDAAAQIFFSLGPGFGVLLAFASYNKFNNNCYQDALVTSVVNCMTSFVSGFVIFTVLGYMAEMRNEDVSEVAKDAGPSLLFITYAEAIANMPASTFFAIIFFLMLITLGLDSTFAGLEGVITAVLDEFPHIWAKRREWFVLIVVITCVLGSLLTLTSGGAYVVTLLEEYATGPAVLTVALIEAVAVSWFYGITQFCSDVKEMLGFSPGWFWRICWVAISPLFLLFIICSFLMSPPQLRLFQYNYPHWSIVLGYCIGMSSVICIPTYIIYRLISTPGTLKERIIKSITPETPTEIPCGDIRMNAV

What is called pIC50 is the negative decadic logarithm of the IC50, by convention in mol/L. A high value points to a small IC50. As usually defined, the pKi is the Ki on a negative log10 scale, so that one unit is a factor of ten. Compound `CCC(=O)C1C(c2ccc3ccccc3c2)CC2CCC1N2C` (stereo in doubt; 21a) had a pIC50 in assay [1] of 9.94. The compound also had a pKi in assay [2] of 9.40.
Taken in the same sequence, the figures for `CCC(=O)C1C(c2ccc(C)cc2)CC2CCC1N2C` (stereo in doubt; 12a) were 8.09 and 6.88.
Taken in the same sequence, the figures for `CC(=O)C1C(c2ccccc2)CC2CCC1N2C` (stereo unspecified) were 6.94 and 5.87.
Taken in the same sequence, the figures for `CC(=O)C1C(c2ccc3ccccc3c2)CC2CCC1N2C` (stereo unspecified) were 9.55 and 8.97.
The compound `CCC(=O)C1C(c2ccc(F)cc2)CC2CCC1N2C` (stereo unspecified) had a pIC50 in assay [1] of 7.82. This compound had a pKi in assay [2] of 6.20.
In turn, `CC(=O)C1C(c2cccc3ccccc23)CC2CCC1N2C` (stereo unspecified) gave a pKi in assay [2] of 7.59.
As for `CCC(=O)C1C(c2ccc(C(C)(C)C)cc2)CC2CCC1N2C` (stereo unspecified), the pIC50 in assay [1] is 5.67. Also, in assay [2], the negative logarithm of the Ki (pKi) was 5.75.
By pKd is commonly meant −log10 of the Kd, conventionally taken in molar units. Lower therefore signals a high Kd. Compound `CCOC(=O)C1C(c2ccc(I)cc2)CC2CCC1N2C` (stereo unspecified) showed a pKd in assay [3] of 9.00.
Regarding `CCC(=O)C1C(C2CCCCC2)CC2CCC1N2C` (stereo unspecified), the pIC50 in assay [1] was 5.34. In addition, in assay [2], the pKi is below 5.00.
In assay [1], `CCC(=O)C1C(c2ccc(C(C)C)cc2)CC2CCC1N2C` (stereo unspecified) showed a pIC50 of 6.36. The compound further showed a pKi in assay [2] of 7.45.
The corresponding values for `CCC(=O)C1C(c2ccc(C)cc2)CC2CCC1N2C` (single isomer, unassigned; (+)) are 8.38 and 7.13.
The corresponding values for `CCC(=O)C1C(CC)CC2CCC1N2C` (stereo unspecified) are below 4.30 and below 5.00.
In assay [1], `CCC(=O)C1C(c2ccc(C)cc2)CC2CCC1N2C` (single isomer, unassigned; (-)) showed a pIC50 of 5.87. Further, the pKi in assay [2] is below 5.00.
Consider `CCc1ccc(C2CC3CCC(C2C(C)=O)N3C)cc1` (stereo unspecified), for which the negative logarithm of the IC50 (pIC50) in assay [1] is 6.82. This compound gave a pKi in assay [2] of 7.11.
The corresponding values for `CCC(=O)C1C(c2ccc3ccccc3c2)CC2CCC1N2C` (stereo in doubt; (+)-21a) are 10.37 and 9.92.
For the compound `CCC(=O)C1C(c2ccccc2)CC2CCC1N2C` (stereo unspecified), in assay [2], the pKi is 6.00.
For `CCC(=O)C1C(c2ccc(-c3ccccc3)cc2)CC2CCC1N2C` (stereo unspecified), the pIC50 in assay [1] was 8.64. In addition, the pKi in assay [2] is 8.37.
The corresponding values for `CCC(=O)C1C(c2ccc3ccccc3c2)CC2CCC1N2C` (single isomer, unassigned; (-)) are 6.95 and 6.32.
`CC(=O)C1C(c2ccc(F)cc2)CC2CCC1N2C` (stereo unspecified): the pIC50 in assay [1] is 7.15. This compound had a negative-log Ki (pKi) in assay [2] of 6.07.
The corresponding values for `CC(=O)C1C(c2ccc(C)cc2)CC2CCC1N2C` (stereo unspecified) are 8.01 and 6.91.
The corresponding values for `CCC(=O)C1C(c2ccccc2C)CC2CCC1N2C` (stereo unspecified) are 5.89 and below 5.00.
Taken in the same sequence, the figures for `CCC(=O)C1C(c2cccc3ccccc23)CC2CCC1N2C` (stereo unspecified) were 8.27 and 7.68.

(Values after ChEMBL document CHEMBL1127821 (J Med Chem, 1994).)
